# Hits are enriched below; roughly 4.3% of the tested compounds scored in any of these assays.
# TAAR1 agonist: human TAAR1 agonists, primary screen, Fluo-8 calcium fluorescence, CHO RD-HGA16 cells. Trace amine-associated receptor 1 (Homo sapiens), Q96RJ0. vehicle wells 0%, saturating PEA agonist 100%. activation, % at 3 µM. 360,000 compounds, 0.99% hits;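 active = activation above the mean activation of all test compounds in the run plus 3 SD, cut at about 38% in these data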
#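 Benchmarks: low control DMSO, high control PEA (EC100); System: CHO RD-HGA16 cells carrying human TAAR1 plus Gα16; Detection: Fluo-8 fluorescence, 5 s baseline then 140 s kinetic read; Schedule: 17-24 h plating, Fluo-8 75 min 37 °C, 30 min RT; Read-out basis: % activation from peak over basal fluorescence ratio, DMSO-to-PEA scaled.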
# OX1R antag-1: OX1R (HCRTR1) antagonists, primary screen, fluorescence, CHO/OX1R cells, Fluo-8 calcium, orexin A; Fluo-8 calcium fluorescence; inhibition, % at 5 µM; 330,000 compounds, 0.43% hits; AID 434989, 2010;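 active = inhibition above its plate's threshold, mean inhibition of all tested compounds on the plate plus 3 SD, cut at about 37% in these data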;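 note: 0% = orexin A challenge wells and 100% = SB-334867-A antagonist wells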
# Target sequence (O43613 whole entry, looked up): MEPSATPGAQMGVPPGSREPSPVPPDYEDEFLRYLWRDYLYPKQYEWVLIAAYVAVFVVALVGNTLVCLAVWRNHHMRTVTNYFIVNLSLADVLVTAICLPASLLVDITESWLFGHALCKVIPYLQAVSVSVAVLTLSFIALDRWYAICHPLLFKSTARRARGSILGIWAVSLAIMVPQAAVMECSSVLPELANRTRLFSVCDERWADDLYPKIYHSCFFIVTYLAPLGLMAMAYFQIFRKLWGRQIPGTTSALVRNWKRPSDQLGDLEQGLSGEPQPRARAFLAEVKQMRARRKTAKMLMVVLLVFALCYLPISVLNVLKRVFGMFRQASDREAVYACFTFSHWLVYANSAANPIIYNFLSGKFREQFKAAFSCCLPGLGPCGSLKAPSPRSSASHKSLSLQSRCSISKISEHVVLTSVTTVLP
# CHO parental Ca: ATP-evoked calcium signal inhibitors, parental CHO, primary screen, counter-screen for OX1R antagonist project, cell-based, fluorescence, Fluo-8 calcium dye. AID 463079, 2010. inhibition, % at 5.6 µM. 330,000 compounds, 0.63% hits. parental CHO-K1, ATP-induced calcium, Fluo-8 fluorescence;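 active = inhibition above that plate's mean sample inhibition plus 3 SD, cut at about 26% in these data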;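 note: 0% = ATP-challenged DMSO wells and 100% = DMSO wells without ATP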
#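 test system = CHO parental line | reagent = ATP stimulus | measured by = intracellular calcium via Fluo-8 no-wash fluorescent dye | control set = ATP and no-ATP DMSO wells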
# TAAR1 antag: human TAAR1 antagonists, primary screen, Fluo-8 calcium fluorescence, CHO RD-HGA16 cells | Trace amine-associated receptor 1 (Homo sapiens), Q96RJ0 | antagonist | inhibition, % at 3 µM | 360,000 compounds, 1.5% hits | AID 624466, 2012;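 active = inhibition above a per-plate cutoff, the mean inhibition of test compounds on that plate plus 3 SD, cut at about 49% in these data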;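 note: 0% = DMSO plus EC80 beta-PEA response and 100% = DMSO alone without agonist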
#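 System: RD-HGA16 CHO cells with stable hTAAR1 and Gα16 | Probe or stimulus: EC80 β-phenethylamine stimulus | Dosing: 3 µM, single point | Times: Dye loading 75 min at 37 °C, then 30 min room temperature | Measured by: Fluo-8 calcium-sensitive fluorescence | Read-out basis: % inhibition of agonist calcium response | Replicates: n of 1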
# GalR3 antagonist: GalR3 antagonists in HEK293 cells, primary screen, cell-based, fluorescence readout | Galanin receptor type 3 (Homo sapiens), O60755 | HEK293 GalR3-CNG cAMP membrane potential fluorescence; galR3 body fused to GalR1 C-terminus | 360,000 compounds, 0.44% hits | inhibition, % at 3 µM | AID 651719, 2012;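 active = inhibition above the screen-wide average plus 3 SD, cut at about 13% in these data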;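 note: forskolin and galanin both at EC90 stimulate the cells; cAMP rise reported by CNG channel membrane potential dye signal; 0% = forskolin plus galanin with DMSO and 100% = forskolin alone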
# OX1R antag-2: antagonists of human orexin 1 receptor (OX1R); inhibition, % at 6.6 µM; Orexin/Hypocretin receptor type 1 (Homo sapiens), O43613; 330,000 compounds, 1.8% hits; OX1R-expressing cells, FRET antagonist read-out; in the data active = inhibition mostly above about 38%, no sharp cut-off; inactive = mostly below about 40%;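 note: 0% = agonist challenge alone and 100% = reference antagonist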
# * = called active by the depositor; x = no result given.
SMILES,TAAR1 agonist,OX1R antag-1,CHO parental Ca,TAAR1 antag,GalR3 antagonist,OX1R antag-2
CCN1CCN(CCCNC(=O)CCC(=O)N2CC(C)Oc3ccc(C)cc32)CC1 (stereo not drawn),0,-20,0,-15,x,8
CSCCC(NC(=O)c1ccccc1)C(=O)N1CC=C(c2ccccc2)CC1 (stereo not drawn),-1,-25,-14,-17,-5,11
CCOC(=O)c1c(C)[nH]c(C(=O)OCC(=O)N(CC(C)C)C2CCS(=O)(=O)C2)c1C (stereo not drawn),11,-12,-11,-6,-2,1
Cc1cc(OCC(=O)Nc2ccc(N3CCCC3)cc2)cc(C)c1Cl,-1,-15,-14,-7,-3,6
COc1cc(CN2CC(=O)N(c3ccc(C)c(Cl)c3)C2=S)cc(OC)c1OC,14,-15,-20,7,-5,15
COc1ccc(NC2CCCN(C(=O)c3ccc(C(C)=O)cc3)C2)cc1 (stereo not drawn),1,x,x,-12,-2,x
COCCN(C(=O)CCC(=O)Nc1nccs1)C(C(=O)NC(C)(C)C)c1ccc(F)cc1 (stereo not drawn),1,-27,-4,0,-8,19
COc1cc(C(=S)N2CCOCC2)cc(Br)c1OS(=O)(=O)c1ccccc1,3,18,5,26,-12,35*
CCNC(=O)C1CCCN(C(=O)c2cc(OC)c(OC)c(OC)c2)CC1 (stereo not drawn),2,x,x,-23,8,x
c1ccc2nc3c(nc2c1)CCCC3,0,-10,-3,-6,-9,-3
CN(C)c1ccc(-c2nnc(-c3ccccc3F)o2)cc1,1,-5,-7,1,-8,51*
COc1ccc(/C=C/C(=O)c2ccc(OC)cc2OC)c(OC)c1,-1,-16,3,-25,-7,51*
FC(F)(F)c1cccc(-c2nc3nc(Cl)c(Cl)nc3[nH]2)c1,x,-11,38*,x,x,40*
CC1CCN(C(=O)C(NS(=O)(=O)c2cccc3nsnc23)C(C)C)CC1 (stereo not drawn),2,3,-13,-11,-8,43*
Oc1ccc(Br)cc1C=Nc1ccc2c3c(cccc13)CC2,5,56*,42*,2,0,6
Cc1ccccc1NS(=O)(=O)c1ccc(C(=O)N2CCCCCC2)cc1,21,-22,2,-4,-6,20
Cc1cn([C@H]2C[C@H](O)[C@@H](CNCc3ccc(F)c(N4CCOCC4)c3)O2)c(=O)[nH]c1=O,1,x,x,-16,-6,x
Cc1cc(NC(=O)C2(C)CCN2C(C)C)c2ccccc2n1 (stereo not drawn),1,x,x,-12,-5,x
O=S(=O)(c1ccc(NC(=S)NCc2ccc(F)cc2)cc1)N1CCOCC1,44*,-6,11,27,-1,4
COc1cc(OC)cc(C(=O)N2CCN(S(=O)(=O)c3ccc4c(c3)OCCO4)CC2)c1,2,x,x,-30,-6,x
O=C(CCc1nc2ccccc2c(=O)[nH]1)NNC(=O)COc1cccc(F)c1,1,-4,0,13,-7,12
COC(=O)[C@]12C[C@H](CC(=O)NCc3ccc(C)o3)C(=O)N(Cc3ccccc3)C1=C[C@H](C1CCCC1)O[C@@H]2C,-2,x,x,-38,-3,x
CCc1cccc(C)c1NC(=O)CN(C)Cc1ccc(Br)cc1,4,9,40*,9,-7,21
CC(NS(=O)(=O)c1ccc2c(c1)C(=O)c1cc(S(=O)(=O)NC(C)C(=O)O)ccc1-2)C(=O)O (stereo not drawn),2,-5,1,-18,-2,60*
Nc1nc2c(ncn2[C@@H]2O[C@H](C(=O)NCCc3c[nH]c4ccccc34)[C@@H](O)[C@H]2O)c(=O)[nH]1,5,x,x,-18,-3,x
SMILES,TAAR1 agonist,OX1R antag-1,CHO parental Ca,TAAR1 antag,GalR3 antagonist,OX1R antag-2
COc1ccc(-c2cc3nc(-c4ccccc4)cc(N4CCN(C(C)=O)CC4)n3n2)cc1,7,x,x,42,-7,x
CCCNC(=S)N1CCN(c2nc(-c3ccc(C)cc3)cs2)CC1,0,1,53*,48,-10,32
Cc1nnc(N/N=C/c2ccccc2F)n1N,5,-5,0,-16,-11,30
CN(C)CC[n+]1ccc(C(=O)c2ccccc2)cc1,1,-11,-3,-14,-5,52*
CCOC(=O)C1C(=O)CC(C)(O)C(C(=O)OCC)C1/C=C/c1ccccc1 (stereo not drawn),9,x,x,56*,4,x
COc1ccc([C@H]2/C=C\CN(S(=O)(=O)c3cccc4cccnc34)[C@@H](C)C(=O)N2Cc2ccc(F)cc2)cc1,7,17,-10,41,-10,70*
CN(Cc1ccccc1)C(=O)COC(=O)c1cc2ccccc2oc1=O,-2,-16,-20,-9,-2,28*
OCCN(CCO)c1ccc(C(c2ccccc2Cl)c2ccc(N(CCO)CCO)cc2Cl)c(Cl)c1,x,39,47*,x,x,6
Cc1cc(NC(=O)c2ccc(COc3ccccc3Cl)o2)no1,0,6,53*,-19,-5,30
Cc1cc(-c2n[nH]c(=S)n2/N=C/c2ccc(Cl)c([N+](=O)[O-])c2)n[nH]1,4,5,-3,-22,-1,11
CCc1sc(-c2c(C#N)c(N)nc3c2CCCCCC3)cc1[N+](=O)[O-],53*,-38,-31,-1,4,20
Nc1ccc(C(=O)OCC(=O)N2CCOCC2)cc1[N+](=O)[O-],8,6,3,2,-5,49*
CN1c2ccccc2C(C)(C)C12CC(CCl)=NO2 (stereo not drawn),x,-5,8,x,x,23
O=C(OCC(=O)N(CCc1ccccc1)Cc1ccccc1)c1cccc(O)c1,-2,-6,4,19,-5,11
CC(C)c1nnc(N2C(=O)C(O)=C(C(=O)c3cccs3)C2c2ccccc2)s1 (stereo not drawn),40*,x,x,25,3,x
Cc1ccc(S(=O)(=O)Oc2ccc(/C=N/NC(=O)c3nn(C)cc3[N+](=O)[O-])cc2)cc1,13,0,-14,26,-5,17
CC(C)C(=O)Nc1ccc(N2CCOCC2)c(S(=O)(=O)Nc2ccccc2Cl)c1,25,-10,-17,53*,-6,9
O=C(NCCc1ccccc1)c1cccc(NC(=O)C2CC2)c1,0,x,x,10,-4,x
CCO[C@@H]1OC(C(=O)O)=C[C@H](c2ccc(C(F)(F)F)cc2)[C@H]1CCCO,6,-3,9,10,-4,37

# Assay outcomes as filed in PubChem.
